From publication PMC2191014 (The Journal of Experimental Medicine, 1993)
Non-standard residues stand in square brackets, D forms with d. Residues, ends and D or L forms follow the SMILES beside them.

How the values were obtained:
[1] = Peptide-specific antibodies by ELISA in sera of chronically treated mice; format: in vivo, mouse (NOD); conditions: for peptide-specific IgG antibodies / peptide-specific IgM antibodies: ELISA, sera of chronically treated mice
Outline: (§1)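 ELISA on sera of individual chronically peptide-treated NOD mice at several time points. Wells were coated with 250 ng peptide in PBS at 4°C overnight and blocked with 2% BSA, 37°C, 30 min. Diluted sera ran 1 h at 37°C, then phosphatase-conjugated anti-mouse Ig, IgG or IgM (1:500) 2 h at 37°C. p-Nitrophenyl phosphate (1 mg/ml) ran 45 min, read at OD 405. Uncoated-well background was subtracted from duplicate means.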

Ag7 = test: Screening: binding to Ag7; format: cell-based, mouse (NOD); conditions: screening of peptide panel
Ek = test: Competition for antigen presentation of HEL 1-18 to hybridoma 2G7.1; format: cell-based, mouse; conditions: APC LK cells, 2 μM HEL 1-18, competitor up to 100 μM
Outline: (§2)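 LK cells (2.5 × 10^4/well) served as APC. They were preincubated 24 h with antigenic peptide plus competitor peptide in RPMI 1640 with 10% FCS, then irradiated (2,000 rad) and washed. Hybridoma cells (5 × 10^4/well) were added for 24 h. Supernatant was transferred to 10^4 CTLL cells, and IL-2 was read as thymidine uptake over the last 4 h of the 24-h CTLL culture.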

Ad = target: T1, Ad (Mus musculus, UniProt P01921+P04228); test: Competition for antigen presentation of OVA 323-339 to hybridoma DO11.10; format: cell-based
T1 sequence (P01921 28-265): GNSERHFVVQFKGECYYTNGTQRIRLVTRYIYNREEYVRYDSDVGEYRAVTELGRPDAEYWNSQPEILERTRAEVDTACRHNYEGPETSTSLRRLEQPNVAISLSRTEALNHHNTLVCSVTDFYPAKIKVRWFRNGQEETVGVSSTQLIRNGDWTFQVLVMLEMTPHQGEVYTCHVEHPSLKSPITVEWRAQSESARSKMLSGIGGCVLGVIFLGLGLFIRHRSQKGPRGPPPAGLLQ
T1 sequence (P04228 24-256): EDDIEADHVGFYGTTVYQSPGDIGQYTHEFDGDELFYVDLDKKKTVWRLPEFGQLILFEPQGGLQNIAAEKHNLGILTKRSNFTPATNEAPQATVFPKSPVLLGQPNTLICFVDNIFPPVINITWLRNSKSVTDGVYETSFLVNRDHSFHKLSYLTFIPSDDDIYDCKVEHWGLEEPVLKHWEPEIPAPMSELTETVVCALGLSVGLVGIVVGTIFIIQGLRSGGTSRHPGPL
Outline: as §2

[2] = system: NOD mice, spontaneous autoimmune diabetes; test: Prevention of spontaneous diabetes in female NOD mice, first experiment; format: in vivo, mouse (NOD)
Outline: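 Female NOD mice from an SPF in-house colony were dosed from 3 wk of age with 500 nmol peptide in HBSS, i.p. and s.c. at multiple sites. The schedule was five times weekly for 3 wk, five times weekly for 3 wk more, then twice weekly to 22-23 wk. Arms: test peptide (18 mice), nonbinding control peptide (12), HBSS (18). Monitoring began at 10 wk; blood glucose ≥200 mg/dl counted as diabetic.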

Ed = test: Competition for antigen presentation of HEL 105-120 to hybridoma 1H11.3; format: cell-based, mouse; conditions: APC LK cells, 500 nM HEL 105-120, competitor up to 100 μM
Outline: as §2

[3] = system: NOD class II MHC molecule Ag7; test: Competition for antigen presentation of HEL 8-29 to T cell hybridoma 2D12.1; format: cell-based, mouse (NOD); conditions: APC NOD splenocytes, 80 nM HEL 8-29, competitor up to 100 μM
Outline: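 NOD splenocytes (2.5 × 10^5/well) served as APC. They were held 24 h with antigenic peptide and competitor in RPMI 1640 + 10% FCS, then irradiated at 2,000 rad and washed before 5 × 10^4 hybridoma cells were added. After 24 h, supernatant went onto 10^4 CTLL cells. IL-2 was measured by thymidine incorporation during the final 4 h of the 24-h CTLL culture.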

NOD mice [4] = test: Mortality and hypersensitivity during chronic treatment, first experiment; format: in vivo, mouse (NOD); conditions: after 10-18 wk of treatment; 500 nmol chronic
Outline: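 Female NOD mice from 3 wk of age got 500 nmol test peptide in HBSS, i.p. and s.c. at multiple sites. Schedule: five times/week for 3 wk, five times/week for a further 3 wk, then twice weekly to 22-23 wk. Groups: 18 test-peptide, 12 nonblocking-peptide and 18 HBSS-only mice.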

[5] = Peptide-specific antibodies in mice of the Fig. 3 B experiment; format: in vivo, mouse (NOD); conditions: data not shown
Outline: as §1

NOD mice [6] = test: Mortality and symptoms during chronic treatment, second experiment; format: in vivo, mouse (NOD)
Outline: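 Female NOD mice received 500 nmol test peptide in HBSS, i.p. and s.c., from 3 wk of age for 20 wk. Thereafter peptide was co-injected with ketotifen 3 mg/kg […] (13 mice). Controls were ketotifen only (15) and HBSS only (15).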

[7] = system: Ag7-restricted T cell response; conditions: cited from earlier work

Molecule | peptide-specific IgG antibodies [1] | peptide-specific IgM antibodies [1] | fraction of mice nonresponders ([1]; chronic treatment) | binding to Ag7 (Ag7) | effect on antigen presentation by Ek (Ek) | effect on antigen presentation by Ad (Ad; APC LK cells, 1 μM OVA 323-339, hybridoma DO11.10, competitor up to 100 μM) | plateau level of diabetic animals ([2]; by 22 wk of age, control groups (P2, 12 mice, or solvent)) [%] | effect on spontaneous diabetes (summary) ([2]; chronic administration from 3 wk of age on, female NOD mice) | effect on antigen presentation by Ed (Ed) | effect on antigen presentation by Ag7 [3] | mortality (died/total) (NOD mice [4]) | fraction of mice antibody negative ([1]; after 13 wk of treatment) | IC50 (Ad) [µM] | animals producing antibodies against the peptide [5] | mortality (NOD mice [6]; P1 mixed with ketotifen (3 mg/kg) after 20 wk of treatment) | symptoms after adding ketotifen (NOD mice [6]; P1 mixed with ketotifen (3 mg/kg) after first signs of postinjection fatigue (20 wk of treatment)) | Ag7-restricted T cell response of NOD mice [7]
KMKMVHAAHAKMKM [P2] | no IgG | exclusively of IgM isotype | Approximately half | fails to bind | inhibited antigen presentation | inhibited antigen presentation | 60 | no effect on the disease | not that by As7 and Ea | not that by As7 | 1/12 | – | – | – | – | – | –
CC(C)[C@H](NC(=O)[C@@H](NC(=O)[C@H](Cc1ccc(O)cc1)NC(=O)[C@@H](NC(=O)[C@H](N)Cc1ccc(O)cc1)[C@@H](C)O)[C@@H](C)O)C(=O)N[C@@H](Cc1c[nH]cn1)C(=O)N[C@@H](C)C(=O)N[C@@H](C)C(=O)N[C@@H](Cc1c[nH]cn1)C(=O)N[C@@H](C)C(=O)N[C@@H](Cc1ccc(O)cc1)C(=O)N[C@H](C(=O)N[C@@H](Cc1ccc(O)cc1)C(=O)N[C@@H](C(=O)O)[C@H](C)O)[C@@H](C)O [P1, yTYTVHAAHAYTYt] (H-[dY]TYTVHAAHAYTY[dT]-OH) | IgG | no IgM | – | – | – | – | – | – | – | – | 6/18 | Approximately half | ~20 | 3 of 13 animals | no mortality occurred | symptomless | –
sheep insuline: sheep insulin used as antigen in NOD mice | – | – | – | – | – | – | – | – | – | – | – | – | – | – | – | – | strong
